Measured values taken from article PMC9293343 (Chemmedchem, 2021).

Assays:
Neh1‐ΔLZIP = molecular target: T1, Neh1‐ΔLZIP (Homo sapiens, UniProt Q16236); type: binding; settings: 0.750 mM compound 2, ARE DNA 0.10, 0.20, 0.30 mM, 50 μM protein
T1 sequence (Q16236 445-523): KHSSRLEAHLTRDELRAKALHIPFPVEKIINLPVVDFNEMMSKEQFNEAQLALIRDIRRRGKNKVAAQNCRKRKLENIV

[1] = molecular target: T2, Neh1 (residues 445–523, Neh1‐ΔLZIP) domain of NRF2 (Homo sapiens, UniProt Q16236); experiment: 1H-15N HSQC small-molecule titration; type: binding
T2 sequence (Q16236 445-523): T1 sequence (Q16236 445-523)
Method in brief: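 15N-labelled human NRF2 residues 445–523 were expressed in E. coli BL21(DE3) with TEV-cleaved MBP/His tags and used at 50 μM in 50 mM sodium phosphate pH 6.5, 150 mM NaCl, 1 mM DTT. Test compound (50 mM DMSO-d6 stock) was titrated to final 0.250, 0.750, 1.5 and 2.0 mM, with 1H-15N HSQC at each step. Combined 1HN/15N CSPs were fitted per residue by nonlinear least squares for KD.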

Kd ([1]; KD, from CSP values using equation (1), average over R499, D500, R503): 1.7 ± 0.1 mM
chemical shift change of side chain amide nitrogen Nδ2 of N482, measured value ([1]; at approximately 50–60 % protein fraction bound): 0.64 ppm
CSP, backbone amide of N482 ([1]; upon addition of compound 2): 0.04 ppm
Compound: O=C(O)COc1ccc(-c2ccccc2)cc1Br [Compound 2, 2‐((3‐bromo‐[1,1’‐biphenyl]‐4‐yl)oxy)acetic acid]
replacement of compound by ARE DNA (competition) (Neh1‐ΔLZIP): final spectrum which is very close to the spectrum of Neh1‐ΔLZIP bound to ARE
